ChEMBL document CHEMBL4351007, “Synthesis and biological evaluation of (1,2,4)triazole[4,3-a]pyridine derivatives as potential therapeutic agents for concanavalin A-induced hepatitis” (Eur J Med Chem, 2019)
The source made the active and inactive calls. No cut-off for these calls is given here.

Tests used:
RAW264.7 [1] = assay: Antiinflammatory activity in mouse RAW264.7 cells assessed as LPS-induced nitric oxide level at 20 uM preincubated for 1 hr followed by LPS treatment and measured after 23 hrs by Griess reagent based assay (reference value: 96.06 to 102.81%); format: functional
How it was run: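 RAW264.7 cells seeded at 1 × 10^5/mL and left overnight. Compound (20 μM) added 1 h before LPS at 1 μg/mL, then 23 h more incubation. Nitrite in supernatant read with Griess reagent at 540 nm and expressed as NO relative to the LPS-only wells (%).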

L02 = assay: Cytotoxicity against human LO2 cells assessed as cell viability at 20 uM measured after 24 hrs by MTT assay; format: cell-based; conditions: l02, 24 h
How it was run: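 LO2 human liver cells (1.5–5 × 10^3 per well) seeded overnight, then exposed to compound for 24 h. MTT (5 mg/mL stock) added for 2–4 h at 37 °C. Formazan dissolved in DMSO and absorbance read at 570 nm. Three replicate experiments.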

RAW264.7 [2] = assay: Antiinflammatory activity against mouse RAW264.7 assessed as decrease in Con-A induced […] IL-10 expression level at 1 uM measured after 22 hrs by RT-PCR analysis; format: functional, cell-based
How it was run: (§1)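 RAW264.7 macrophages (DMEM, 10% FBS, 37 °C, 5% CO2) pretreated with Con A for 2 h, then compound at 1 μM for a further 22 h. mRNA quantified by SYBR real-time PCR (95 °C 30 s; 40 cycles of 95 °C 5 s, 60 °C 20 s), normalized to GAPDH, run in triplicate; mean ± SD, n=5.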

RAW264.7 [3] = assay: Antiinflammatory activity against mouse RAW264.7 assessed as decrease in Con-A induced INF-gamma mRNA expression level at 1 uM measured after 22 hrs by RT-PCR analysis; format: functional, cell-based; how it was run: as §1
Mus musculus [4] = species on record: Mus musculus; assay: Hepatoprotective activity in mouse model of Con-A induced autoimmune hepatitis assessed as decrease in necrosis of hepatocytes by H and E staining based […] microscopic analysis; format: functional, organism-based
How it was run: (§2)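 Livers collected 12 h after Con A 20 mg/kg i.v. plus compound 100 mg/kg i.p. Tissue formalin-fixed, paraffin-embedded and cut into 4–5 μm sections. Sections stained with H&E for light microscopy; further sections immunostained for CD4, CD11b and F4/80 and imaged by fluorescence microscopy.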

Mus musculus [5] = assay: Antiinflammatory activity in mouse model of Con-A induced autoimmune hepatitis assessed as of MDSC accumulation at 100 mg/kg by flow cytometry analysis (reference value: 11.31%); format: functional
How it was run: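 Female BALB/c mice given Con A 20 mg/kg i.v. plus compound 100 mg/kg i.p. (PEG 400/saline vehicle), livers taken at 12 h. Liver single-cell suspensions prepared by mechanical disruption and 1 mg/mL collagenase I digestion, with red cells lysed. 1×10^6 cells stained for CD11b and Gr-1; MDSC percentage determined by flow cytometry.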

RAW264.7 [6] = assay: Inhibition of MCP-1 mediated chemotaxis in mouse RAW264.7 cells at 20 uM measured after 3 hrs by light microscopic analysis relative to control; format: functional; conditions: for inhibition at 20 µM: RAW264.7, 3 h
How it was run: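 RAW264.7 cells serum-starved for 3 h, then placed in the upper Transwell chamber in 0.5% BSA medium with compound (20 μM) or DMSO. Lower chamber held 200 ng/mL MCP-1. After 3 h at 37 °C, migrated cells fixed, crystal violet-stained and counted in randomly chosen fields. Inhibitory rate = 1 − N1/(N1+N2); three chambers per condition.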

Mus musculus [7] = species on record: Mus musculus; assay: Hepatoprotective activity in mouse model of Con-A induced autoimmune hepatitis assessed as reduction in Con-A induced CD4-positive cells infiltration by […] microscopic analysis; format: functional, organism-based; how it was run: as §2
RAW264.7 [8] = assay: Antiinflammatory activity against mouse RAW264.7 assessed as decrease in Con-A induced IL-6 mRNA expression level at 1 uM measured after 22 hrs by RT-PCR analysis; format: functional, cell-based; how it was run: as §1
Mus musculus [9] = species on record: Mus musculus; assay: Hepatoprotective activity in mouse model of Con-A induced autoimmune hepatitis assessed as reduction in Con-A induced CD11b-positive cells infiltration by […] microscopic analysis; format: functional, organism-based; how it was run: as §2
Mus musculus [10] = assay: Antiinflammatory activity in mouse model of Con-A induced autoimmune hepatitis assessed as decrease in serum AST level at 100 mg/kg, ip measured after 12 hrs relative to control; format: functional; set-up: scale not given: the % may be the effect or the level left
How it was run: (§3)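 Female BALB/c mice, 6–8 weeks old, SPF housing. Con A 20 mg/kg given i.v., then compound 100 mg/kg i.p. in 40% PEG 400/60% saline; model group received vehicle. Killed at 12 h. Plasma ALT and AST measured on an automatic analyzer. Mean ± SD, n=5; ANOVA with Tukey's test.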

[11] = molecular target: Transcription factor p65 (Mus musculus) (UniProt Q04207); assay: Inhibition of Con A-induced NF-kappaB p65 translocation in mouse RAW264.7 cells incubated for 22 hrs by DAPI staining based laser scanning confocal microscopic analysis; format: cell-based
How it was run: (§4)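 RAW264.7 cells (2×10^4/well) seeded overnight and stimulated for 2 h with Con A (0.6 μM) or LPS (1 μg/mL), then compound at various concentrations for 22 h. Cells fixed in paraformaldehyde, permeabilized with Triton X-100 and blocked in BSA. Stained with anti-p65 and FITC secondary antibody, nuclei with DAPI; imaged by confocal microscopy.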

Mus musculus [12] = assay: Antiinflammatory activity in mouse model of Con-A induced autoimmune hepatitis assessed as decrease in serum ALT level at 100 mg/kg, ip measured after 12 hrs relative to control; format: functional; set-up: scale not given: the % may be the effect or the level left; how it was run: as §3
RAW264.7 [13] = assay: Antiinflammatory activity against mouse RAW264.7 assessed as decrease in Con-A induced TNF-alpha mRNA expression level at 1 uM measured after 22 hrs by RT-PCR analysis; format: functional, cell-based; how it was run: as §1
[14] = molecular target: Transcription factor p65 (Mus musculus) (UniProt Q04207); assay: Inhibition of LPS-induced NF-kappaB p65 translocation in mouse RAW264.7 cells incubated for 22 hrs by DAPI staining based laser scanning confocal microscopic analysis; format: cell-based; how it was run: as §4
Mus musculus [15] = species on record: Mus musculus; assay: Hepatoprotective activity in mouse model of Con-A induced autoimmune hepatitis assessed as reduction in Con-A induced F4/80-positive cells infiltration by […] microscopic analysis; format: functional, organism-based; how it was run: as §2

Transcription factor p65 (Mus musculus), sequence (Q04207 whole entry): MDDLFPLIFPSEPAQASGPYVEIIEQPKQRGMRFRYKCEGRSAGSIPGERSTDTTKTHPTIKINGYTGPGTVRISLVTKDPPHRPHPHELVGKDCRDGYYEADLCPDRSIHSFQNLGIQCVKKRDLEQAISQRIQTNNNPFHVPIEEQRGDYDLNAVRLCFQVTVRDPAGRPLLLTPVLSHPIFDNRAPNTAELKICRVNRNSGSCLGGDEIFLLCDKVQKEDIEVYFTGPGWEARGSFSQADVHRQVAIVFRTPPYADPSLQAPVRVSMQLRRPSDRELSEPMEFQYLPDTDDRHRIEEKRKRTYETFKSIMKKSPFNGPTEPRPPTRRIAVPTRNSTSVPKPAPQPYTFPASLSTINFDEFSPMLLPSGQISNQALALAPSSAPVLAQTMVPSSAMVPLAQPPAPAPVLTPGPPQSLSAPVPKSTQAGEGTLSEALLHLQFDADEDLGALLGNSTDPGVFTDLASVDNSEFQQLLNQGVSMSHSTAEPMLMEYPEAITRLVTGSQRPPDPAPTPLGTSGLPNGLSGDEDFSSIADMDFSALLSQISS

Structure (SMILES) | Activity (RAW264.7 [1]) [%] | Activity (L02) | also measured
CCCOc1ccc(Cl)cc1-c1cc(NC(=O)c2ccccc2F)c2nnc(C)n2c1 | 77.73 | Non-Toxic | –
COc1ncccc1-c1cc(NC(=O)C2CCCCC2)c2nnc(C)n2c1 | 49.99 | Non-Toxic | –
CC(=O)Nc1cc(-c2ccccc2-c2ccccc2)cn2c(C)nnc12 | 49.03 | Non-Toxic | –
CCS(=O)(=O)Nc1cccc(-c2cc(NC(C)=O)c3nnc(C)n3c2)c1 | 64.96 | Non-Toxic | –
CC(=O)Nc1cc(-c2cccc(OC(F)(F)F)c2)cn2c(C)nnc12 | 49.52 | Non-Toxic | –
CC(=O)Nc1cc(-c2ccccc2F)cn2c(C)nnc12 | 83.06 | Non-Toxic | –
CCS(=O)(=O)Nc1cc(-c2cc(C)ccc2OC)cn2c(C)nnc12 | 45.48 | Non-Toxic | –
Cc1nnc2c(NC(=O)c3ccc(F)cc3)cc(-c3ccc(Cl)cc3)cn12 | 42.88 | Non-Toxic | –
CCS(=O)(=O)Nc1cc(-c2ccccc2OCc2ccccc2)cn2c(C)nnc12 | 72.57 | Non-Toxic | –
COc1ncccc1-c1cc(NC(C)=O)c2nnc(C)n2c1 | 54.04 | Non-Toxic | –
CCS(=O)(=O)Nc1cc(-c2ccccc2-c2ccccc2)cn2c(C)nnc12 | 62.68 | Non-Toxic | –
COc1cccc(-c2cc(NC(C)=O)c3nnc(C)n3c2)c1 | 55.3 | Non-Toxic | –
CCOc1ccc(C(=O)Nc2cc(-c3cc(F)ccc3OC)cn3c(C)nnc23)cc1 | 28.01 | Non-Toxic | Activity (RAW264.7 [2]): Active; Activity (RAW264.7 [3]): Active; Activity (Mus musculus [4]): Active; Activity (Mus musculus [5]): 8.39%; inhibition at 20 µM (RAW264.7 [6]): 52.6%; Activity (Mus musculus [7]): Active; Activity (RAW264.7 [8]): Active; Activity (Mus musculus [9]): Active; Activity (Mus musculus [10]): 52.52%; Activity [11]: Dose-dependent effect; Activity (Mus musculus [12]): 65.39%; Activity (RAW264.7 [13]): Active; inhibition [14]: Dose-dependent effect; Activity (Mus musculus [15]): Active
CC(=O)Nc1cc(-c2cc(Cl)ccc2OCc2ccccc2)cn2c(C)nnc12 | 27.05 | Non-Toxic | –
CCS(=O)(=O)Nc1cc(-c2cccnc2OC)cn2c(C)nnc12 | 49.93 | Non-Toxic | –
CC(=O)Nc1cc(-c2ccccc2C(F)(F)F)cn2c(C)nnc12 | 42.36 | Non-Toxic | –
CC(=O)Nc1cc(-c2ccc(CN3CCOCC3)cc2)cn2c(C)nnc12 | 42.4 | Non-Toxic | –
CCCOc1ccc(Cl)cc1-c1cc(NC(C)=O)c2nnc(C)n2c1 | 49.05 | Non-Toxic | –

Structure (SMILES) | Activity (RAW264.7 [1]) [%] | Activity (L02) | also measured
CCS(=O)(=O)Nc1cc(-c2cc(Cl)ccc2OCc2ccccc2)cn2c(C)nnc12 | 26.01 | Non-Toxic | inhibition (RAW264.7 [6]): Active
CCS(=O)(=O)Nc1cc(-c2cccc(C(F)(F)F)c2)cn2c(C)nnc12 | 27.18 | Non-Toxic | –
CCS(=O)(=O)Nc1cccc(-c2cc([N+](=O)[O-])c3nnc(C)n3c2)c1 | 26.74 | Non-Toxic | –
Cc1nnc2c(NC(=O)c3cccc(C(F)(F)F)c3)cc(-c3ccc(Cl)cc3)cn12 | 30.98 | Non-Toxic | –
CCS(=O)(=O)Nc1cc(-c2ccccc2Cl)cn2c(C)nnc12 | 152.42 | Non-Toxic | –
CCOc1ccc(C)cc1-c1cc(NC(C)=O)c2nnc(C)n2c1 | 32.07 | Non-Toxic | –
CC(=O)Nc1cc(-c2ccccc2Cl)cn2c(C)nnc12 | 48.41 | Non-Toxic | –
CC(=O)Nc1cc(-c2ccccc2)cn2c(C)nnc12 | 44.71 | Non-Toxic | –
CCS(=O)(=O)Nc1cccc(-c2cc(NS(=O)(=O)CC)c3nnc(C)n3c2)c1 | 41.19 | Non-Toxic | –
CCS(=O)(=O)Nc1cc(-c2ccccc2C(F)(F)F)cn2c(C)nnc12 | 58.67 | Non-Toxic | –
CCOc1cc(F)ccc1-c1cc(NS(=O)(=O)CC)c2nnc(C)n2c1 | 34.85 | Non-Toxic | –
O=C1NC(=O)/C(=C/c2ccc3nccnc3c2)S1 | – | – | inhibition at 20 µM (RAW264.7 [6]): 40.5%
CCOc1cc(F)ccc1-c1cc(NC(C)=O)c2nnc(C)n2c1 | 65.85 | Non-Toxic | –
COc1ccc(C)cc1-c1cc(NC(C)=O)c2nnc(C)n2c1 | 58.83 | Non-Toxic | –
CCS(=O)(=O)Nc1cc(-c2ccccc2)cn2c(C)nnc12 | 44.44 | Non-Toxic | –
COc1ccc(F)cc1-c1cc(NC(=O)c2c(F)cccc2F)c2nnc(C)n2c1 | 61.96 | Non-Toxic | –
CCOc1cc(F)ccc1-c1cc(NC(=O)C2CCCCC2)c2nnc(C)n2c1 | 37.8 | Non-Toxic | inhibition (RAW264.7 [6]): Active
COc1ccc(F)cc1-c1cc(NC(=O)c2ccc(OCc3ccccc3)cc2Cl)c2nnc(C)n2c1 | 32.06 | Non-Toxic | –
